Tests used:
[1] = Cmax in Sprague-Dawley rat at 10 mg/kg, po […] by LC-MS/MS analysis; format: ADME, organism-based; set-up: route oral, dose 10 mg/kg; conditions: in vivo
[2] = Half life in Sprague-Dawley rat plasma at 5 mg/kg dosed via inhalation measured up to 24 hrs by LC-MS/MS analysis; conditions: inhaled or intranasal
[3] = Half life in monkey liver microsomes; format: ADME, Macaca mulatta, Microsome; conditions: rhesus monkey
In short: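 Liver microsomes, 0.5 mg/mL, with compound, 1 mM NADPH, 4 mM MgCl2 in PBS at 37 °C, in triplicate, started by NADPH. Sampled at 0–90 min and quenched in acetonitrile with caffeine internal standard. Analysed by HPLC-MS/MS. t1/2, intrinsic and extrapolated hepatic clearance derived by the Obach method.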

Cmax [1]: 122 ng/mL
half-life [2]: 2.3 h
half-life [3]: 0.31 h
SMILES: CC[C@@H](c1nc2cccc(F)c2c(=O)n1C1CC1)n1nc(-c2ccc(OC)c(F)c2)c2c(N)ncnc21

— ChEMBL document CHEMBL4699641, “Discovery of (S)-2-(1-(4-Amino-3-(3-fluoro-4-methoxyphenyl)-1H-pyrazolo[3,4-d]pyrimidin-1-yl)propyl)-3-cyclopropyl-5-fluoroquinazolin-4(3H)-one (IHMT-PI3Kδ-372) as a Potent and Selective PI3Kδ Inhibitor for the Treatment of Chronic Obstructive Pulmonary Disease” (J Med Chem, 2020)
